Assay results as given in ChEMBL document CHEMBL5029188.

Experiments:
SARS-CoV-2 = assay: Antiviral activity against SARS CoV-2 infected in African green monkey Vero cells assessed as inhibition of viral replication incubated for 48 to 72 hrs by plaque reduction assay; format: functional, organism-based; conditions: Severe acute respiratory syndrome coronavirus 2, Vero
HEK-293T = assay: Cytotoxicity against HEK293T cells assessed as reduction in cell viability measured after 72 hrs by CytoTox 96 nonradioactive cytotoxicity assay; format: cell-based; conditions: human
Procedure, shortened: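 HEK293T cells were exposed to compound at 1 to 100 μM for 72 h. Cytotoxicity was read with a CytoTox 96 nonradioactive kit, and CC50 was fitted with a variable-slope curve.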

[1] = Inhibition of SARS CoV-2 3C like protease using FAM-SAVLQ/SG-QLX520 as substrate pretreated for 1 hr followed by substrate addition and measured after 1 hr by FRET assay; set-up: species or system Severe acute respiratory syndrome coronavirus 2
Procedure, shortened: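 SARS-CoV-2 3CLpro was expressed from pET-28a(+). It was preincubated with serial compound dilutions at 37°C for 1 h in 20 mM HEPES pH 8, 200 mM NaCl, 0.4 mM EDTA, 60% glycerol and 6 mM DTT. IC50 came from a variable-slope fit, averaging at least two determinations.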

[2] = Inhibition of SARS CoV-2 3C like protease expressed in HEK293T cells transfected with pGlo-VRLQS incubated for 6 hrs by firefly/renilla luciferase reporter assay; format: cell-based; conditions: Severe acute respiratory syndrome coronavirus 2, HEK-293T
Procedure, shortened: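 HEK293T cells, one day old, were co-transfected with pR-SARS-CoV-2 3CLpro (3CLpro gene in a PRRSV replicon, between ORF1b and 2a) and pGlo-VRLQS (caged firefly luciferase with a VRLQS cleavage site, plus Renilla control). C145A-mutant and mock transfections served as negative controls. Next morning, serial compound dilutions were added for 6 h at 37 C. Read-out was the firefly/Renilla ratio, and EC50 came from a variable-slope fit.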

[3] = Inhibition of MERS CoV 3C like protease using FAM-SAVLQ/SG-QLX520 as substrate pretreated for 30 mins followed by substrate addition and measured after 1 hr by FRET assay; set-up: species or system Middle East respiratory syndrome-related coronavirus

Structure (SMILES)	EC50 (SARS-CoV-2) [nM]	CC50 (HEK-293T) [nM]	IC50 [1] [nM]	EC50 [2] [nM]	IC50 [3] [nM]
CC(C)C[C@H](NC(=O)OCc1ccccc1)C(=O)N[C@@H](C[C@@H]1CCNC1=O)C(O)S(=O)(=O)O (some centres not stated)	230				
CC(C)C[C@H](NC(=O)OCc1cccc(F)c1)C(=O)N[C@H](C=O)C[C@@H]1CCNC1=O		> 100000	350	5280	70
[2H]C([2H])(OC(=O)N[C@@H](CC(C)C)C(=O)N[C@H](C=O)C[C@@H]1CCNC1=O)c1c(F)c(F)c(F)c(F)c1F			470		
CCCC[C@H]1CC[C@H](OC(=O)N[C@@H](CC(C)C)C(=O)N[C@H](C=O)C[C@@H]2CCNC2=O)CC1		55000	170	4840	120
CCCCC(OC(=O)N[C@@H](CC(C)C)C(=O)N[C@H](C=O)C[C@@H]1CCNC1=O)C1CCC(F)(F)CC1 (some centres not stated)			190		
[2H]C([2H])(OC(=O)N[C@@H](CC(C)C)C(=O)N[C@@H](C[C@@H]1CCNC1=O)C(O)S(=O)(=O)[O-])c1c(F)c(F)c(F)c(F)c1F.[Na+] (some centres not stated)			600		
CC(C)C[C@H](NC(=O)OC1CCC(C)(C)CC1)C(=O)N[C@H](C=O)C[C@@H]1CCNC1=O		> 100000	250	3480	120
CC(C)C[C@H](NC(=O)OC[C@H]1CC[C@H](C(F)(F)F)CC1)C(=O)N[C@H](C=O)C[C@@H]1CCNC1=O			250		
CC(C)C[C@H](NC(=O)OCc1ccc(F)cc1)C(=O)N[C@H](C=O)C[C@@H]1CCNC1=O			390		
CC(C)C[C@H](NC(=O)O[C@H]1CC[C@H](c2ccccc2)CC1)C(=O)N[C@@H](C[C@@H]1CCNC1=O)C(O)S(=O)(=O)O (some centres not stated)			230		
CC(C)C[C@H](NC(=O)OC(C)(C)C1CCC(F)(F)CC1)C(=O)N[C@@H](C[C@@H]1CCNC1=O)C(O)S(=O)(=O)O (some centres not stated)			1250		
CC(C)C[C@H](NC(=O)OC(C)C1CCC(F)(F)CC1)C(=O)N[C@@H](C[C@@H]1CCNC1=O)C(O)S(=O)(=O)O (some centres not stated)			260		
CC(C)C[C@H](NC(=O)OC1CCC(C)(C)CC1)C(=O)N[C@@H](C[C@@H]1CCNC1=O)C(O)S(=O)(=O)O (some centres not stated)		> 100000	240	1670	120
CC(C)C[C@H](NC(=O)OCc1c(F)c(F)c(F)c(F)c1F)C(=O)N[C@H](C=O)C[C@@H]1CCNC1=O		> 100000		3270	50
CCCC(OC(=O)N[C@@H](CC(C)C)C(=O)N[C@@H](C[C@@H]1CCNC1=O)C(O)S(=O)(=O)O)c1ccccc1 (some centres not stated)		> 100000	210	3720	130
CCCC(OC(=O)N[C@@H](CC(C)C)C(=O)N[C@H](C=O)C[C@@H]1CCNC1=O)c1ccccc1 (some centres not stated)		> 100000	330	2390	80
CC(C)C[C@H](NC(=O)OCc1ccccc1F)C(=O)N[C@@H](C[C@@H]1CCNC1=O)C(O)S(=O)(=O)O (some centres not stated)			380		
CC(C)C[C@H](NC(=O)OC(Cc1ccccc1)C1CCC(F)(F)CC1)C(=O)N[C@@H](C[C@@H]1CCNC1=O)C(O)S(=O)(=O)O (some centres not stated)		> 100000	290	3500	140
CC(C)C[C@H](NC(=O)O[C@H]1CC[C@H](C(C)C)CC1)C(=O)N[C@@H](C[C@@H]1CCNC1=O)C(O)S(=O)(=O)O (some centres not stated)			240		
[2H]C([2H])(OC(=O)N[C@@H](CC(C)C)C(=O)N[C@@H](C[C@@H]1CCNC1=O)C(O)S(=O)(=O)[O-])[C@H]1CC[C@H](CCC)CC1.[Na+] (some centres not stated)			330		
CC(C)C[C@H](NC(=O)OC(Cc1ccccc1)c1ccccc1)C(=O)N[C@H](C=O)C[C@@H]1CCNC1=O (some centres not stated)			500		
[2H]C([2H])(OC(=O)N[C@@H](CC(C)C)C(=O)N[C@H](C=O)C[C@@H]1CCNC1=O)[C@H]1CC[C@H](CCC)CC1			330		
CC(C)C[C@H](NC(=O)OC[C@H]1CC[C@@H](C(F)(F)F)CC1)C(=O)N[C@@H](C[C@@H]1CCNC1=O)C(O)S(=O)(=O)O (some centres not stated)			200		
CC(C)C[C@H](NC(=O)OCc1ccc(F)cc1)C(=O)N[C@@H](C[C@@H]1CCNC1=O)C(O)S(=O)(=O)O (some centres not stated)			400		

Structure (SMILES)	EC50 (SARS-CoV-2) [nM]	CC50 (HEK-293T) [nM]	IC50 [1] [nM]	EC50 [2] [nM]	IC50 [3] [nM]
CC(C)C[C@H](NC(=O)OCC1CCC(F)(F)CC1)C(=O)N[C@H](C=O)C[C@@H]1CCNC1=O					80
CC(C)C[C@H](NC(=O)O[C@H]1CC[C@H](C(C)C)CC1)C(=O)N[C@H](C=O)C[C@@H]1CCNC1=O			240		
CC(C)C[C@H](NC(=O)OCc1ccccc1F)C(=O)N[C@H](C=O)C[C@@H]1CCNC1=O			340		
[2H]C([2H])(OC(=O)N[C@@H](CC(C)C)C(=O)N[C@@H](C[C@@H]1CCNC1=O)C(O)S(=O)(=O)[O-])C1CCC(F)(F)CC1.[Na+] (some centres not stated)			210		
CC(C)C[C@H](NC(=O)O[C@H]1CC[C@H](c2ccccc2)CC1)C(=O)N[C@H](C=O)C[C@@H]1CCNC1=O			220		
CC(C)C[C@H](NC(=O)OCC1CCC(F)(F)CC1)C(=O)N[C@@H](C[C@@H]1CCNC1=O)C(O)S(=O)(=O)O (some centres not stated)					100
CCC[C@H]1CC[C@H](COC(=O)N[C@@H](CC(C)C)C(=O)N[C@@H](C[C@@H]2CCNC2=O)C(O)S(=O)(=O)O)CC1 (some centres not stated)		44000	200	4430	110
CC(C)C[C@H](NC(=O)OC[C@H]1CC[C@H](C(F)(F)F)CC1)C(=O)N[C@@H](C[C@@H]1CCNC1=O)C(O)S(=O)(=O)O (some centres not stated)			190		
CC(C)C[C@H](NC(=O)OC(c1ccccc1)C1CCC(F)(F)CC1)C(=O)N[C@H](C=O)C[C@@H]1CCNC1=O (some centres not stated)		> 100000	130	1030	40
CCCCC(OC(=O)N[C@@H](CC(C)C)C(=O)N[C@@H](C[C@@H]1CCNC1=O)C(O)S(=O)(=O)O)C1CCC(F)(F)CC1 (some centres not stated)			270		
CCC[C@H]1CC[C@H](OC(=O)N[C@@H](CC(C)C)C(=O)N[C@@H](C[C@@H]2CCNC2=O)C(O)S(=O)(=O)O)CC1 (some centres not stated)			190		
[2H]C([2H])(OC(=O)N[C@@H](CC(C)C)C(=O)N[C@@H](C[C@@H]1CCNC1=O)C(O)S(=O)(=O)[O-])c1ccc(F)cc1.[Na+] (some centres not stated)			320		
CC(C)C[C@H](NC(=O)OC[C@H]1CC[C@@H](C(F)(F)F)CC1)C(=O)N[C@H](C=O)C[C@@H]1CCNC1=O			230		
CC(C)C[C@H](NC(=O)OC(C)(C)C1CCC(F)(F)CC1)C(=O)N[C@H](C=O)C[C@@H]1CCNC1=O			1200		
[2H]C([2H])(OC(=O)N[C@@H](CC(C)C)C(=O)N[C@H](C=O)C[C@@H]1CCNC1=O)c1ccc(F)cc1			390		
CC(C)C[C@H](NC(=O)OCc1cccc(F)c1)C(=O)N[C@@H](C[C@@H]1CCNC1=O)C(O)S(=O)(=O)O (some centres not stated)		> 100000	360	3400	70
CC(C)C[C@H](NC(=O)OC(Cc1ccccc1)C1CCC(F)(F)CC1)C(=O)N[C@H](C=O)C[C@@H]1CCNC1=O (some centres not stated)		> 100000	310	2950	100
CC(C)C[C@H](NC(=O)OC(Cc1ccccc1)c1ccccc1)C(=O)N[C@@H](C[C@@H]1CCNC1=O)C(O)S(=O)(=O)O (some centres not stated)			310		
CC(C)C[C@H](NC(=O)OCc1c(F)c(F)c(F)c(F)c1F)C(=O)N[C@@H](C[C@@H]1CCNC1=O)C(O)S(=O)(=O)O (some centres not stated)		> 100000		4840	80
CCCC[C@H]1CC[C@H](OC(=O)N[C@@H](CC(C)C)C(=O)N[C@@H](C[C@@H]2CCNC2=O)C(O)S(=O)(=O)O)CC1 (some centres not stated)	850	58000		4230	150
CC(C)C[C@H](NC(=O)OC(C)C1CCC(F)(F)CC1)C(=O)N[C@H](C=O)C[C@@H]1CCNC1=O (some centres not stated)			260		
CCC[C@H]1CC[C@H](OC(=O)N[C@@H](CC(C)C)C(=O)N[C@H](C=O)C[C@@H]2CCNC2=O)CC1			250		
